These results are taken from paper PMC12345971 (Computational and Structural Biotechnology Journal, 2025).

Data set [1] relates to HepG2 hepatocellular carcinoma cell line. The data set can be described thus: Cytotoxic assay. The format is cell-based, human.
Data set [2] is described as follows: Cytotoxicity against normal cell line. The format is cell-based. The settings on record: human, MRC-5 normal fetal lung fibroblast cells.
For data set [3], the system named is A549 lung carcinoma cell line. The data set can be described thus: Cytotoxic assay. The format is cell-based, human. The essentials:
(§1)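 A549 (passage 20–26) and HuCCA-1 (passage 115–121) kept in Ham's F12 with 2 mM L-glutamine, 100 U/mL penicillin-streptomycin, 10 % FBS; MRC-5 fibroblasts (passage 19–23) in DMEM, 10 % FBS. Cells seeded at 5 × 10³ – 2 × 10⁴/well in RPMI-1640 + 10 % FBS, 24 h at 37C, 5 % CO₂. DMSO-dissolved test compound added as serial dilutions, 48 h. MTT, absorbance 550 nm; IC50 = 50 % growth inhibition.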

The subject of data set [4] is HuCCA-1 cholangiocarcinoma cancer cell line. The data set can be described thus: Cytotoxic assay. The format is cell-based, human. As to conditions: IC50 for normal cell (MRC-5) / IC50 for cancer cell. The essentials: as §1
Data set [5] deals with MOLT-3 lymphoblastic leukemia cell line. The data set can be described thus: Cytotoxic assay. The format is cell-based, human. As to conditions: for IC50: Homo sapiens. The essentials:
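MOLT-3 leukemia cells (passage 15–25) grown in RPMI-1640 with 2 mM L-glutamine, penicillin-streptomycin, sodium pyruvate, glucose, 10 % FBS. Seeding was at 5 × 10³ – 2 × 10⁴ cells/well, 24 h at 37C, 5 % CO₂. Serial dilutions of test compound in DMSO then given for 48 h. XTT read-out at 550 nm. Normal-cell comparator: MRC-5 in DMEM, MTT read-out. IC50 is the concentration for 50 % growth inhibition.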

For data set [6], the system named is 4 cancer cell lines (HepG2, HuCCA-1, A549, MOLT-3). The data set can be described thus: Cytotoxic assay, range over the four cancer cell lines. The format is cell-based. The settings on record: Homo sapiens, read-out: IC50, range over the tested cancer cell lines. The essentials:
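Human HepG2 (DMEM), HuCCA-1 and A549 (Ham's F12), and MOLT-3 (RPMI-1640) were all in 10 % FBS. MRC-5 normal fibroblasts were in DMEM. Seeding was at 5 × 10³ – 2 × 10⁴ cells/well for 24 h at 37C. Serial dilutions of test compound (DMSO solvent) were given for 48 h. Adherent lines were read by MTT and MOLT-3 by XTT, absorbance 550 nm. IC50 is the concentration for 50 % growth inhibition.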

The mark [7] stands for this setting: IC50 for normal cell (MRC-5) / IC50 for cancer cell.

Read-outs that look alike come from different tables or passages of the source.

With `COc1cccc2c1C(=O)c1c(O)c3c(c(O)c1C2=O)C[C@@](O)(C(=O)CO)C[C@@H]3O[C@H]1C[C@H](N)[C@H](O)[C@H](C)O1` [Doxorubicin, doxorubicin], the IC50 in data set [1] (Homo sapiens, HepG2, 48 h, read-out: IC50 HepG2, MTT, 48 h) turned out to be 460 nM; in data set [3] (Homo sapiens, A549, 48 h, read-out: IC50 A549) it was 310 nM. Also, in data set [1] (setting [7]), the “Selectivity index (SI) HepG2” value is 2.02. In data set [2], this compound came in with an IC50 at 48 h of 930 nM. In data set [3] (setting [7]), the “Selectivity index (SI) A549” value was 3.02. In addition, the “Selectivity index (SI) HuCCA-1” value in data set [4] was found to be 1.08.

`COc1cc([C@@H]2c3cc4c(cc3[C@@H](O[C@@H]3O[C@@H]5CO[C@@H](C)O[C@H]5[C@H](O)[C@H]3O)[C@H]3COC(=O)[C@H]23)OCO4)cc(OC)c1O` [Etoposide, etoposide]: the IC50 at 48 h in data set [2] worked out at 13400 nM. Also, the IC50 in data set [5] (MOLT-3, 48 h, read-out: IC50 MOLT-3) was determined as 60 nM. In data set [5] (setting [7]), the “Selectivity index (SI) MOLT-3” value worked out at 218.85.

On to `CC1=CC(=O)c2c(O)cccc2C1=O` [Compound 10, plumbagin], for which the IC50 was 1380 to 13600 nM in data set [6] and 1380 nM in data set [5] (MOLT-3, read-out: Experimental pIC50 MOLT-3 (converted)).
